Test results from publication PMC10938339 (ACS Omega, 2024).
Read-outs that look alike come from different tables or passages of the source.

Legend:
PPT1 [1] = target: T1, PPT1 (Homo sapiens, UniProt P50897); assay: biochemical; details: for IC50: IC50 (95 % CI)
T1 sequence (P50897 28-306): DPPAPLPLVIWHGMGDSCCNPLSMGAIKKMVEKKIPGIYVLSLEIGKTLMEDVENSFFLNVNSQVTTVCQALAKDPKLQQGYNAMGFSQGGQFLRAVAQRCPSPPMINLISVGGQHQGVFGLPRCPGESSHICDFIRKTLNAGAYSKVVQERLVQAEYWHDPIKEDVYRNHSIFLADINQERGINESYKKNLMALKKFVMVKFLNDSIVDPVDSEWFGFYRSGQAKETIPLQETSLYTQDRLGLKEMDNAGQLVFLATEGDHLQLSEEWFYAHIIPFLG

PPT1 [2] = details: cited from earlier work
[3] = tested on: neuroblastoma SH-SY5Y cell line; type: cell-based, human; details: 48 h treatment, alamarBlue 18 h; NA = not active
[4] = target: T2, PPT1 in HepG2 cell extracts (Homo sapiens, UniProt P50897); assay: PPT1 inhibition in HepG2 cell extracts; type: biochemical; details: cell extracts treated 1 h
T2 sequence (P50897 28-306): T1 sequence (P50897 28-306)
Outline: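 HepG2 lysates, prepared as for cells (MPER, protease inhibitor, 0.5% Triton X-100, 14,000 rpm spin), were treated directly with compound for 1 h. PPT1 activity was then read with the MU-6S-Palm-βGlc/β-glucosidase assay, measuring 4-methylumbelliferone fluorescence. Biological duplicates with technical triplicates; percent activity expressed relative to DMSO control.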

[5] = cited from earlier work
PPT1 in HepG2 cells = target: T3, PPT1 in HepG2 cells (Homo sapiens, UniProt P50897); assay: PPT1 inhibition in HepG2 cells; type: cell-based; details: intact cells treated 5 h, activity relative to DMSO control
T3 sequence (P50897 28-306): T1 sequence (P50897 28-306)
Outline: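 HepG2 cells in DMEM + 10% FBS (37 °C, 5% CO2) were seeded overnight, then exposed to compound in medium for 5 h. They were lysed in MPER with protease inhibitor and 0.5% Triton X-100, spun at 14,000 rpm for 15 min, and protein-normalised. Lysates were assayed with MU-6S-Palm-βGlc plus β-glucosidase (4-MU fluorescence, Ex 365/Em 448, 4-MU standard curve). Biological duplicates, technical triplicates; activity relative to DMSO.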

[6] = cited from earlier work; remark: listed apart in the source

| Molecule | IC50 (PPT1 [1]) | further results |
| --- | --- | --- |
| CCN(CC)Cc1cc(Nc2ccnc3cc(Cl)ccc23)ccc1O [Amodiaquine] | 344 µM | – |
| CCN(CC)CCCC(C)Nc1ccnc2cc(Cl)ccc12 (centres unmarked) [Chloroquine] | 47.2 µM | – |
| CC(C)(C)NC1CCN(c2cc(NCc3ccc(Cl)cc3)nc3ccccc23)CC1 [GNS561] | – | PPT1 inhibition (PPT1 [2]; 1 μM after 3 h): 25%; PPT1 inhibition (PPT1 [2]; 1 μM after 72 h): 50% |
| CCN(CC)CCNc1ccc(CO)c2sc3ccccc3c(=O)c12 [Hycanthone] | 111 µM | – |
| CCN(CCO)CCCC(C)Nc1ccnc2cc(Cl)ccc12 (centres unmarked) [Hydroxychloroquine] | 109 µM | SH-SY5Y IC50 [3]: did not reach a 50% decrease in cell viability at the highest concentration tested |
| OC(c1cc(C(F)(F)F)nc2c(C(F)(F)F)cccc12)C1CCCCN1 (centres unmarked) [Mefloquine] | – | inhibition at 125 µM (PPT1 [1]; compound 125 μM): ≤ 50% |
| Cc1ncc([N+](=O)[O-])n1CCO [Metronidazole] | > 100 µM | – |
| CCOC(=O)[N-]c1cn(N2CCOCC2)n[o+]1 [Molsidomine] | > 100 µM | – |
| CCCCCCCCCCC[C@@H](C[C@@H]1OC(=O)[C@H]1CCCCCC)OC(=O)[C@H](CC(C)C)NC=O [Orlistat] | 0.179 µM | % Inhibition (PPT1 [1]; Spectrum Collection library screen, substrate 20 μM): 90.7%; PPT1 inhibition in HepG2 cell extracts (in words) [4]: inhibited PPT1 in cell extracts; oral absorption [5]: poorly orally absorbed; PPT1 inhibition in HepG2 cells (in words) (PPT1 in HepG2 cells): poor PPT1 inhibition |
| TVB-3166 | – | PPT1 inhibition (in words) (PPT1 [1]; FASN inhibitors tested against PPT1): did not inhibit PPT1 |

The next lines start with results.

| IC50 (PPT1 [1]) | Molecule | further results |
| --- | --- | --- |
| > 100 µM | Cc1ncc([N+](=O)[O-])n1CC(O)CCl (centres unmarked) [Ornidazole] | – |
| 0.0118 µM | CCCCCCCCCC[C@@H]1C(=O)O[C@H]1CCc1ccc(OC)c(OC)c1 [Palmostatin B] | PPT1 inhibition in HepG2 cell extracts (in words) [4]: inhibited PPT1 in cell extracts; PPT1 inhibition in HepG2 cells (in words) (PPT1 in HepG2 cells): poor PPT1 inhibition |
| > 100 µM | CC(CN1c2ccccc2Sc2ccccc21)N(C)C (centres unmarked) [Promethazine] | – |
| ~169 µM | CCN(CC)CCCC(C)Nc1c2ccc(Cl)cc2nc2ccc(OC)cc12 (centres unmarked) [Quinacrine] | – |
| 63.3 µM | CO[C@H]1/C=C/O[C@@]2(C)Oc3c(C)c(O)c4c(O)c(c(/C=N/N5CCN(C6CCCC6)CC5)c(O)c4c3C2=O)NC(=O)/C(C)=C\C=C\[C@H](C)[C@H](O)[C@@H](C)[C@@H](O)[C@@H](C)[C@H](OC(C)=O)[C@@H]1C [Rifapentine] | – |
| ~156 µM | C[C@@H]1O[C@@H](OC[C@H]2O[C@@H](Oc3c(-c4ccc(O)c(O)c4)oc4cc(O)cc(O)c4c3=O)[C@H](O)[C@@H](O)[C@@H]2O)[C@H](O)[C@H](O)[C@H]1O [Rutin trihydrate] | – |
| 236 µM | Cn1nnc2c(C(N)=O)ncn2c1=O [Temozolomide] | – |
| > 100 µM | CN(C)[C@@H]1C(O)=C(C(N)=O)C(=O)[C@@]2(O)C(O)=C3C(=O)c4c(O)cccc4[C@@](C)(O)[C@H]3C[C@@H]12 [Tetracycline] | – |
| 179 µM | Cc1ccc(C(=O)c2cc(O)c(O)c([N+](=O)[O-])c2)cc1 [Tolcapone] | blood–brain barrier penetration [6]: can penetrate the blood–brain barrier |
| 647 µM | COc1cc(C=O)ccc1O [Vanillin] | – |
